High-throughput results: PubChem BioAssay, several laboratories
A selection: hits, their analogues and other compounds. The true share with any hit is near 4%.
Hsp70 act – transcriptional activators of Hsp70; HeLa Hsp70 promoter luciferase reporter, luminescence; scaled: vehicle 0, proteasome-inhibitor control 100%; AID 1203; activation, % at 10 µM; 0.04% of 200,000 active;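 active = activation above the mean across all tested compounds plus 3 SD, cutoff set per campaign, cut at about 5.5% in these data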
S1P3 antag – S1P3 (human) receptor antagonism | Q99500 | AID 485 | inhibition, % at 4.98 µM | CHO S1P3 NFAT-BLA reporter, FRET fluorescence, antagonist mode | 0.27% of 170,000 active;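 active = inhibition above the plate cutoff, the mean inhibition of test wells on that plate plus 3 SD, cut at about 28% in these data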;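 also: cells challenged with S1P at its EC80 of 0.8 µM; blue over green emission ratio from cleaved BLA substrate after 4 h stimulation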
Target sequence (Q99500 whole entry, looked up): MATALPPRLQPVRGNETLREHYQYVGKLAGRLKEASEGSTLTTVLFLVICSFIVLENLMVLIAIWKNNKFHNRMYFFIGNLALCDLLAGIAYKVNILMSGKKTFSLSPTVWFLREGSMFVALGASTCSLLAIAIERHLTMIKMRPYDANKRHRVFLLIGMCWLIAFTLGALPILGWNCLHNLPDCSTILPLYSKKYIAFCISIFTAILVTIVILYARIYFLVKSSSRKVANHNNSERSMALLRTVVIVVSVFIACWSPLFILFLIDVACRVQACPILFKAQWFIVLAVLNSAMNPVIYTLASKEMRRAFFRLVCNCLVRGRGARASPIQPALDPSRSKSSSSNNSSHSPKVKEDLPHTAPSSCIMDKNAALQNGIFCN
Mdm2 ligase inh – blocks human Mdm2 ubiquitin ligase activity. Q00987. cell-based MDM2 ubiquitination luciferase reporter, 2 h; 0 = plate control, 100 = twice control, blank-subtracted. signal enhancement, % at 5 µM. 0.11% of 210,000 active. AID 1230;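 active = signal enhancement of 30% or more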;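 also: luminescence tracks abundance of the self-degrading MDM2-luciferase fusion protein; higher signal means inhibition of MDM2 E3 ligase activity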
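Assay system: stable mammalian line carrying autodegrading MDM2–luciferase fusion reporter; Input: 2000 cells in each well; Compound dosing: single-point 5 µM; Schedule: 2 h compound exposure at 37 °C; Signal: SteadyLite luciferase luminescence after 15 min room-temperature reagent incubation; Evaluation: % luminescence enhancement versus blank-corrected plate control mean; Benchmarks: plate controls and plate blanks.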
CHOP inh – CHOP inhibition in unfolded protein response; 3.8% of 220,000 active; AID 2732; CHO-K1 CHOP-promoter luciferase, tunicamycin-induced, 15-18 h; inhibition, % at 10 µM;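 active = compounds that reduced the stress-induced luciferase reporter signal by more than about 70% of percent inhibition, limit read from the data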
Each line names hits and unclear results; the compound was inactive in the other large screens.

CCC(C)(C)C1CCC(=NNS(=O)(=O)c2ccc(C)c([N+](=O)[O-])c2)CC1 (stereo unspecified)	CHOP inh 70.4
CCOc1ccc(-c2n[nH]c(C)c2-c2ccccc2OC)c(O)c1	CHOP inh 87
NC(=O)c1nn(-c2ccccc2)nc1NC(=O)Cn1nnc(-c2ccccc2)n1	CHOP inh 72 (no result: Mdm2 ligase inh)
CCOc1ccccc1N/C=C/C(=O)C(C)(C)C	CHOP inh 74 (no result: S1P3 antag)
CCOc1ccc(Oc2nc(N(CC)CC)nc(N3CCOCC3)n2)nn1	none
CCC(C)C(Nc1ccc(C(=O)OC)cc1[N+](=O)[O-])C(=O)OC (stereo unspecified)	CHOP inh 89
O=[N+]([O-])c1ccccc1/C=C/C=N/n1c(-c2ccccc2)n[nH]c1=S	none
Cc1ccc(C)c(N2CCN(C(=O)c3ccccc3Br)CC2)c1	CHOP inh 87.4
CCN1CCN(C(=S)Nc2ccc3nc(N4CCN(CC)CC4)cc(C)c3c2)CC1	none
CC(C)(C)NS(=O)(=O)c1ccc(CCC(=O)N2CCCC2)cc1	none
CC1(C)CC(CCC(=O)Nc2ccc(S(N)(=O)=O)cc2)C(=O)O1 (stereo unspecified)	none
O=C(COc1ccccc1)N1CCN(S(=O)(=O)c2cccc([N+](=O)[O-])c2)CC1	none
COc1cccc2c1OCC/C2=N\NC(=O)C(C)Oc1ccc([N+](=O)[O-])cc1 (stereo unspecified)	none
COc1ccccc1/C=C/C=N/n1c(-c2ccc(C)cc2)n[nH]c1=S	none
O=C(O)Cc1cn(Cc2cccc(Cl)c2)c2ccccc12	none
CCOc1cccc(-c2nn(-c3ccccc3)cc2/C=C(/C#N)C(=O)NCCCn2ccnc2)c1	CHOP inh 95
Cc1csc(NC(=O)CSc2nc3ccccc3c(=O)[nH]2)n1	none
CCc1c(C)sc(NC(=O)c2noc(C)c2[N+](=O)[O-])c1C#N	none
Cc1cc(C(=O)Nc2ncn[nH]2)ccc1[N+](=O)[O-]	none
CCOC(=O)C1CCCN(C(=O)c2cnn3c(C(F)F)cc(-c4ccc(C)cc4)nc23)C1 (stereo unspecified)	S1P3 antag 76.5
COCCN(CCOC)S(=O)(=O)c1ccc(C(=O)Nc2sc3c(c2C(N)=O)CCCCC3)cc1	CHOP inh 82
COc1ccc2nc3ccccc3nc2c1NC(=O)c1ccc(Cl)cc1	none
COCCN1CCN(Cc2cn[nH]c2-c2cc3ccccc3o2)CC1	none
O=C(O)c1ccc(C2NCC(c3ccccc3Cl)c3c2[nH]c2ccccc32)cc1 (stereo unspecified)	none
CC(=O)N1c2ccc(Cl)cc2C2C=CCC2C1c1cccc2ccccc12 (stereo unspecified)	CHOP inh 85
Cc1cc(NC(=O)CCl)n(-c2nc3ccccc3s2)n1	CHOP inh 77
CCOc1ccc(-c2nc(N)ncc2-c2ccccc2)c(O)c1	CHOP inh 91
CC(C)=CCc1c2c(c3occ(-c4ccc(O)cc4)c(=O)c3c1O)C=CC(C)(C)O2	CHOP inh 76.3
COc1ccc(O)c(C(=O)CC(=O)c2ccccc2)c1	CHOP inh 93
COc1ccc(-n2c(=O)/c(=C\c3cccs3)s/c2=C(/C#N)C(=O)N2CCN(C)CC2)cc1	CHOP inh 89.8
CCOC(=O)CSc1c(-c2ccc(Cl)cc2)[nH]c2ccccc12	CHOP inh 88
Cc1nc(-c2cccnc2)sc1C(=O)Nc1cccc(C(F)(F)F)c1	CHOP inh 83 (no result: S1P3 antag)
Cc1ccc(-c2cc3ccccc3nc2N2CCOCC2)cc1	CHOP inh 72
CC1CCN(S(=O)(=O)c2ccc(C(=O)NCc3cccnc3)cc2)CC1	none
CCN=C1SC(CC(=O)Nc2sc3c(c2C#N)CCCC3)C(=O)N1CC (stereo unspecified)	CHOP inh 92.3 (no result: S1P3 antag)
Cc1ccc2nc(-c3ccc(NS(=O)(=O)c4ccc(F)cc4)cc3)sc2c1	CHOP inh 104
Cc1ccc(C(=O)N/N=C2/NC(=O)CC(C(=O)Nc3ccccc3)S2)cc1 (stereo unspecified)	none
C=C(C)CNC(=S)N/N=C/c1ccco1	none (no result: Hsp70 act, Mdm2 ligase inh)
Cc1ccc(-c2nn(-c3ccccc3)cc2/C=N/n2c(-c3ccncc3)n[nH]c2=S)cc1	CHOP inh 89.3 (no result: Hsp70 act)
CC1(C(=O)N(c2ccccc2)C(C(=O)NC2CCCC2)c2ccccn2)CC(=O)N=C2C=CC=CN21 (stereo unspecified)	none
COc1ccccc1Nc1nc(N)nc(CN2CCN(c3ccccc3F)CC2)n1	CHOP inh 83.3
Cc1nc(Nc2ccccc2)sc1-c1ccccc1	CHOP inh 70
O=C(NNc1c(Cl)cccc1Cl)C1CCC1	none (no result: Hsp70 act)
O=C(Cn1nnc(-c2ccc(Cl)cc2)n1)NC1CC2CCC1C2 (stereo unspecified)	none
Fc1ccc(Oc2nccc(-c3ccc(Cl)cc3)n2)cc1	CHOP inh 81 (no result: S1P3 antag)
O=C(NC1CCCCC1)C(c1cccnc1)N(C(=O)c1ccc(Cl)nc1)C1CCCCC1 (stereo unspecified)	Mdm2 ligase inh 46
COc1ccc(N(C(=O)CCl)C(C(=O)NCCc2ccccc2)c2cccs2)cc1 (stereo unspecified)	CHOP inh 93.0
CCOP(=O)(OCC)c1nc(-c2cccc3ccccc23)oc1NCc1ccccc1	CHOP inh 77.4 (no result: S1P3 antag)
O=C(NC(C(=O)c1ccccc1)N1CCCCC1)c1ccccc1 (stereo unspecified)	none
O=C(COc1ccc(Cl)cc1)NCCSCc1cccc(Cl)c1	CHOP inh 83 (no result: S1P3 antag)
Cc1cccc(OCC(=O)N/N=C\c2cn(C)c3ccccc23)c1	none
CSc1ccccc1NC(=O)CN(C)S(=O)(=O)c1ccc(F)cc1	none (no result: S1P3 antag)
COc1ccc(Oc2nc(-c3ccccc3)ncc2S(=O)(=O)c2ccccc2)cc1	CHOP inh 73.3 (no result: S1P3 antag)
CCOC(=O)c1cc(CC)sc1NC(=O)c1cc(OC)c(OC)c(OC)c1	CHOP inh 90 (no result: S1P3 antag)
Cc1ccc(-c2cc(C(F)(F)F)c(C#N)c(=O)[nH]2)cc1	none
Cc1cc(C)cc(-n2nnnc2SCC(=O)Nc2nc(-c3ccc(Cl)cc3)cs2)c1	CHOP inh 76 (no result: S1P3 antag)
CCOC(=O)C1CCCCN1C(=O)CCc1c(C)nc2cc(-c3ccccc3)nn2c1C (stereo unspecified)	CHOP inh 73
COCCn1c(-c2ccc(Br)cc2)nc2oc3cc(OC)ccc3c(=O)c2c1=O	none (no result: Hsp70 act)
Cc1cc(NC(=O)c2ccccc2)nc2c1c(=O)oc1ccccc12	none
O=C(CCCn1c(=O)c2ccccc2n(CC(=O)NCc2ccco2)c1=O)NCc1ccco1	CHOP inh 73
COc1ccc(-c2nc(N)ncc2-c2csc(C)n2)c(O)c1	CHOP inh 73
CC(=O)c1sc(NC(=O)COc2c(C)cc(Cl)cc2C)nc1C	CHOP inh 83
CSC(=O)NC12CC3CC(CC(C)(C3)C1)C2	CHOP inh 78.5
COc1ccc(Cn2c(CCC(=O)Nc3ccc(C)c(C)c3)nc3cccnc32)cc1	CHOP inh 86 (no result: S1P3 antag)
CC1CCCN(C(=O)Cc2cn(Cc3cccc(Cl)c3)c3ccccc23)C1 (stereo unspecified)	CHOP inh 75.8
COC(=O)CSc1ccc(S(=O)(=O)N2CCCCCC2)cc1[N+](=O)[O-]	none
CCCC(=O)NC(=S)Nc1ccc(S(=O)(=O)Nc2ccc(OCC)cc2)cc1	none
Cc1nc(N2CCc3ccccc3C2)[nH]c(=O)c1CCC(C)C	none
CCc1ccc(C(=O)CSc2nc3ccccc3c(=O)[nH]2)cc1	CHOP inh 95 (no result: S1P3 antag)
